Mot1-301 SUMO – SUMOylation pathway inhibition by Mot1-301 growth rescue; 1% of 320,000 active; growth rescue, % at 18.8 µM; S. cerevisiae Mot1-301 growth rescue, ATP luminescence, 38.5C; percent above DMSO median, 100 means doubled;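 active = every valid replicate shows activation above 250% relative to neutral control wells; inactive = the rest, any valid replicate at or below 250%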;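 also: OY570 slx delta 5 strain wells were the positive control but not used for scaling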
rRNA inh HTS – inhibitors of bacterial rRNA selective over humanized ribosomes. GFP signal change (wild-type ribosome), % (test concentration not listed). 1.6% of 350,000 active. AID 720706. E. coli WT GFP vs humanized-ribosome RFP mutants, fluorescence, 24 h; active compounds read low; DMSO median 0, no signal -100;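 active = significant combined selectivity score with lowered wild-type GFP, culture density cut under 30%, mutant RFP and density less affected; inactive = any of these conditions unmet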
PglD inh – inhibitors of Campylobacter jejuni PglD acetyltransferase. purified PglD enzyme, DTNB colorimetric CoA detection. inhibition, % at 12.5 µM. 0.098% of 360,000 active. AID 602405; in the data active = inhibition above about 16%, passing the limit was not always enough
Cneo AK release – causes C. neoformans cell lysis; adenylate kinase release luminescence, 4 h; normalised: neutral wells 0, clomiphene wells 100; lysis activity, % at 15 µM; 0.2% of 360,000 active; AID 651654;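 active = mean lysis activity across replicates of at least 80%, whatever share of replicates individually reach that level; inactive = mean lysis activity below 80%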
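Test system: log-phase Cryptococcus neoformans yeast cells; Quantity: yeast cell density of 5 × 10^6 cells/mL; Buffer or medium: YPD; Doses: single compound concentration per well; Timing: 4 h at 37 °C static, read 1 h later; Measured by: AK luminescence; Read-out basis: lysis from increased AK signal; Control set: Clomiphene as positive control.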
Yeast superoxide – caloric restriction mimetics inhibiting age-related superoxide in yeast; superoxide response (% of plate mean), % at 10 µM; S. cerevisiae aged cells, superoxide DHE fluorescence; active compounds read low; 0.18% of 330,000 active;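 active = superoxide response under a set limit, about three screen SD below normal, cut at about 65% in these data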;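 also: yeast aged for seven days with compound at 30 °C before DHE staining; 100% = average MFI of all compound-treated wells on the plate with controls excluded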
* hit, by the source's call. A selection: hits, their analogues and other compounds. The true share with any hit is near 2.2%.

Results for Nc1nc(SCC(=O)Nc2cccc(Oc3ccccc3)c2)n[nH]1 ?
Mot1-301 SUMO: 1; rRNA inh HTS: -24*; Yeast superoxide: 96

Results for COC(=O)C1CCCCN1C(=O)c1cc(COc2cccc3cnccc23)on1 (stereo not given) ?
Mot1-301 SUMO: 3; rRNA inh HTS: -31*; PglD inh: -2; Cneo AK release: 1; Yeast superoxide: 93

What do the screens show for `Cc1cc(-c2ccccc2)nc(N/N=C/c2ccc(O)cc2)n1`?
rRNA inh HTS: -7; PglD inh: -3; Cneo AK release: -3

How did CCCN1C[C@H](C)[C@@H](OC)CN(C)C(=O)c2cc(NC(=O)c3cccc(F)c3)ccc2OC[C@H]1C do in these assays?
rRNA inh HTS: -2; PglD inh: -2; Cneo AK release: 117*

Results for C[C@@H]1CCCCO[C@H](CN(C)S(=O)(=O)c2ccc(F)cc2)[C@H](C)CN([C@@H](C)CO)C(=O)c2cc(N(C)C)ccc2O1 ?
rRNA inh HTS: -2; PglD inh: 0; Cneo AK release: 1

Results for O=C1Nc2ccccc2/C1=C\C(=O)c1ccccc1 ?
Mot1-301 SUMO: -7; rRNA inh HTS: -19*; PglD inh: -4; Cneo AK release: 0; Yeast superoxide: 90

What do the screens show for `CC(C)(C)c1ccc(C(=O)NC(=S)NCc2cccnc2)cc1`?
Mot1-301 SUMO: -2; PglD inh: 1; Yeast superoxide: 96

Results for C[C@@H]1CN([C@H](C)CO)C(=O)c2cc(NS(=O)(=O)c3ccc(Cl)cc3)ccc2O[C@@H]1CN(C)S(=O)(=O)c1ccc(F)cc1 ?
rRNA inh HTS: -8; PglD inh: 1; Cneo AK release: 4

Results for CC(=O)COc1ccc2c(-c3ccccc3)cc(=O)oc2c1C ?
Mot1-301 SUMO: 137; rRNA inh HTS: -18*; PglD inh: 5; Cneo AK release: 1; Yeast superoxide: 109

Results for CC1CCN(S(=O)(=O)c2nnc(NC(=O)COc3ccccc3)s2)CC1 ?
Mot1-301 SUMO: 292*; rRNA inh HTS: 2; PglD inh: 5; Cneo AK release: -2; Yeast superoxide: 84

Results for COC(=O)c1ccccc1N1C(=O)C2C(C1=O)C1C=CC2C12CC2 (stereo not given) ?
Mot1-301 SUMO: 21; PglD inh: 1; Cneo AK release: 2; Yeast superoxide: 57*

How did O=C(CN1c2ccccc2S(=O)(=O)c2ccccc21)NCc1ccc(F)cc1 do in these assays?
Mot1-301 SUMO: 9; rRNA inh HTS: -33*; PglD inh: 2; Cneo AK release: -1; Yeast superoxide: 100

Results for CC(C)NC(=O)Nc1ccc2c(c1)CC(=O)N([C@H](C)CO)C[C@H](C)[C@@H](CN(C)C(=O)Nc1ccc3c(c1)OCO3)O2 ?
rRNA inh HTS: 4; PglD inh: 5; Cneo AK release: 100*

How did O=C(C[C@@H]1CC[C@@H]2[C@H](COC[C@H](O)CN2C(=O)Nc2ccc(F)cc2)O1)NCC1CC1 do in these assays?
rRNA inh HTS: 1; PglD inh: 1; Cneo AK release: 0

Results for Cc1cc2ccccn2c1C(=O)Nc1cccc(Cl)c1 ?
Mot1-301 SUMO: 206; rRNA inh HTS: -33*; Yeast superoxide: 118

What do the screens show for `COc1ccccc1CC(=O)Nc1ccccc1C(=O)O`?
Mot1-301 SUMO: 2; PglD inh: 10; Cneo AK release: -3; Yeast superoxide: 140

How did COc1ccc(-c2cc(CS(=O)(=O)c3ccccc3)on2)cc1 do in these assays?
Mot1-301 SUMO: -3; rRNA inh HTS: -21; PglD inh: 7; Cneo AK release: -1; Yeast superoxide: 114

How did CCO[C@H]1OC(C(=O)NCc2ccccc2)=C[C@@H](c2ccccc2)[C@@H]1CCCO do in these assays?
Mot1-301 SUMO: -6; rRNA inh HTS: -25*; PglD inh: -2; Cneo AK release: -1; Yeast superoxide: 105

Results for O=C(C[C@H]1C=C[C@@H](NC(=O)NC2CCCCC2)[C@@H](CO)O1)NCc1ccccc1 ?
rRNA inh HTS: 2; PglD inh: 0; Cneo AK release: -1

Results for CCc1ccc(-c2cc(C(=O)N/N=C/c3ccccn3)[nH]n2)cc1 ?
Mot1-301 SUMO: 7; rRNA inh HTS: -25*; Yeast superoxide: 114

How did CCOc1cc(/C=C(\C#N)C(=O)Nc2cccc(C(=O)O)c2)cc(Br)c1OC(=O)c1ccc(OC)cc1 do in these assays?
Mot1-301 SUMO: 94; rRNA inh HTS: -33*; PglD inh: 1; Cneo AK release: 1; Yeast superoxide: 80
